Measured values published in ChEMBL document CHEMBL4257552, “2-Aminobenzimidazoles as antibiofilm agents against Salmonella enterica serovar Typhimurium” (Medchemcomm, 2018).

Assays:
Salmonella typhimurium [1] = assay: Antibiofilm activity against Salmonella typhimurium ATCC 14028 after 24 hrs by crystal violet staining based assay; format: functional, organism-based, Salmonella enterica subsp. enterica serovar Typhimurium; conditions: Salmonella enterica, ATCC 14028, 24 h
Summary of the method: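 S. Typhimurium ATCC 14028 overnight TSB culture subcultured to OD600 0.08 in 1:20 TSB:water, compound added at set concentrations, static incubation in PVC 96-well plates 24 h at 30 °C. IC50 from dose-response curves.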

Galleria mellonella = assay: Toxicity in Galleria mellonella at 400 mg/kg; format: organism-based; conditions: in vivo
Salmonella typhimurium [2] = assay: Inhibition of planktonic growth of Salmonella typhimurium ATCC 14028 after 2 to 24 hrs; format: organism-based; conditions: salmonella enterica subsp. enterica serovar typhimurium
Summary of the method: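 Overnight TSB culture diluted into fresh 1:20 TSB (OD600 0.08), 3 mL tubes with compound or untreated control, shaken at 30 °C. Samples at 2, 4, 6, 8 and 24 h serially diluted in 1:20 TSB, plated on nutrient agar, incubated overnight at 37 °C, and colonies counted.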

Row | SMILES | IC50 (Salmonella typhimurium [1]) [µM] | further results
1 | CCCCCc1ccc(C(=O)Nc2ccc3c(c2)nc(N)n3CCc2c[nH]c3ccccc23)cc1 | 10 to 15 | –
2 | CCCCCc1ccc(C(=O)Nc2ccc3c(c2)nc(N)n3CCCc2ccccc2)cc1 | 13.1 | –
3 | CCCCCc1ccc(C(=O)Nc2ccc3c(c2)nc(N)n3CCCCc2ccccc2)cc1 | 9.59 | –
4 | CCCCCCn1c(N)nc2ccc(NC(=O)c3ccc(CCCCC)cc3)cc21 | 10 to 15 | –
5 | Cl.Nc1nc2cc(NC(=O)c3cc(Cl)cc(Cl)c3)ccc2n1CCCc1ccccc1 | 10 to 15 | Activity (Galleria mellonella): Non-Toxic
6 | Cl.Nc1nc2cc(NC(=O)Nc3ccc(Cl)c(Cl)c3)ccc2n1CCCc1ccccc1 | 7.69 | Activity (Salmonella typhimurium [2]): Non-Toxic
7 | CCCCCCCC(=O)Nc1ccc2c(c1)nc(N)n2CCCc1ccccc1 | > 40 | –
8 | CCCCCCCCCCn1c(N)nc2cc(NC(=O)c3ccc(CCCCC)cc3)ccc21 | 20 to 40 | –
9 | CCCCCc1ccc(C(=O)Nc2ccc3nc(N)n(C)c3c2)cc1 | 20 to 40 | –
10 | CCCCCc1ccc(C(=O)Nc2ccc3nc(N)n(CC)c3c2)cc1 | 20 to 40 | –
11 | CCCCCc1ccc(C(=O)Nc2ccc3c(c2)nc(N)n3CC(C)C)cc1 | 10 to 15 | –
12 | CCCCCCC(=O)Nc1ccc2c(c1)nc(N)n2CCCc1ccccc1 | 20 to 40 | –
13 | CCCCCCCCCCC(=O)Nc1ccc2c(c1)nc(N)n2CCCc1ccccc1 | 10 to 15 | –
14 | Nc1nc2cc(NC(=O)c3ccc(Br)c(Br)c3)ccc2n1CCCc1ccccc1 | 5.38 | –
15 | CCCCCCCCc1ccc(C(=O)Nc2ccc3c(c2)nc(N)n3CCCc2ccccc2)cc1 | > 50 | –
16 | CCCCCc1ccc(C(=O)Nc2ccc3c(c2)nc(N)n3C2CCCCC2)cc1 | 15 to 20 | –
17 | CCCCCc1ccc(C(=O)Nc2ccc3nc(N)n(C(C)C)c3c2)cc1 | 20 to 40 | –
18 | CCCCCCCCCCCCCC(=O)Nc1ccc2c(c1)nc(N)n2CCCc1ccccc1 | > 50 | –

More lines, main results first:

Row | IC50 (Salmonella typhimurium [1]) [µM] | SMILES | further results
19 | 20 to 40 | CCCCCc1ccc(C(=O)Nc2ccc3c(c2)nc(N)n3C)cc1 | –
20 | 20 to 40 | CCCCCc1ccc(C(=O)Nc2ccc3c(c2)nc(N)n3C(C)C)cc1 | –
21 | 15 to 20 | CCCCCc1ccc(C(=O)Nc2ccc3c(c2)nc(N)n3CCCC)cc1 | –
22 | 10.8 | CCCCCCn1c(N)nc2cc(NC(=O)c3ccc(CCCCC)cc3)ccc21 | –
23 | 6.66 | CCCCCCCCn1c(N)nc2cc(NC(=O)c3ccc(CCCCC)cc3)ccc21 | –
24 | 20 to 40 | CCCCCCCCCCCCn1c(N)nc2cc(NC(=O)c3ccc(CCCCC)cc3)ccc21 | –
25 | 15 to 20 | CCCCCc1ccc(C(=O)Nc2ccc3c(c2)nc(N)n3C2CCCC2)cc1 | –
26 | 20 to 40 | CCCCCc1ccc(C(=O)Nc2ccc3c(c2)nc(N)n3CCc2cnc[nH]2)cc1 | –
27 | 15 to 20 | CCCCCCc1ccc(C(=O)Nc2ccc3c(c2)nc(N)n3CCCc2ccccc2)cc1 | –
28 | 20 to 40 | CCc1ccc(C(=O)Nc2ccc3c(c2)nc(N)n3CCCc2ccccc2)cc1 | –
29 | 15 to 20 | CCCCOc1ccc(C(=O)Nc2ccc3c(c2)nc(N)n3CCCc2ccccc2)cc1 | –
30 | 15 to 20 | CCCCCCCc1ccc(C(=O)Nc2ccc3c(c2)nc(N)n3CCCc2ccccc2)cc1 | –
31 | 6.3 | Cl.Nc1nc2cc(NC(=O)c3ccc(Cl)c(Cl)c3)ccc2n1CCCc1ccccc1 | Activity (Galleria mellonella): Non-Toxic
32 | 5.22 | CCCCCOc1ccc(C(=O)Nc2ccc3c(c2)nc(N)n3CCCc2ccccc2)cc1.Cl | growth inhibition (GI) (Salmonella typhimurium [2]): Non-Toxic
33 | 10 to 15 | CCCCCCCCCC(=O)Nc1ccc2c(c1)nc(N)n2CCCc1ccccc1 | –
34 | 15 to 20 | CCCc1ccc(C(=O)Nc2ccc3c(c2)nc(N)n3CCCc2ccccc2)cc1 | –
35 | > 50 | CCCCCCCCCCCC(=O)Nc1ccc2c(c1)nc(N)n2CCCc1ccccc1 | –
36 | 10 to 15 | CCCCCc1ccc(C(=O)Nc2ccc3nc(N)n(CCCC)c3c2)cc1 | –
37 | 10 to 15 | CCCCc1ccc(C(=O)Nc2ccc3c(c2)nc(N)n3CCCc2ccccc2)cc1 | –
38 | 12.6 | Nc1nc2cc(C(=O)Nc3ccc(Cl)c(Cl)c3)ccc2n1CCCc1ccccc1 | –
39 | 10 to 15 | CCCOc1ccc(C(=O)Nc2ccc3c(c2)nc(N)n3CCCc2ccccc2)cc1 | –
40 | 15 to 20 | CCCCCCCCC(=O)Nc1ccc2c(c1)nc(N)n2CCCc1ccccc1 | –
41 | 5.58 | Nc1nc2cc(NC(=O)c3cc(Br)cc(Br)c3)ccc2n1CCCc1ccccc1 | –
42 | 20 to 40 | CCCCCc1ccc(C(=O)Nc2ccc3[nH]c(N)nc3c2)cc1 | –
